This is an account of results in ChEMBL document CHEMBL3108700, “Designing anti-inflammatory drugs from parasitic worms: a synthetic small molecule analogue of the Acanthocheilonema viteae product ES-62 prevents development of collagen-induced arthritis” (J Med Chem, 2013).

Molecules are shown by their SMILES. Active and inactive are the calls of the source. How the calls were made is not given here.

Assay [1] addresses T1, TLR2/TLR6 (Mus musculus) (UniProt Q9QUN7+Q9EPW9). Put plainly: Inhibition of TLR2/6 in BALB/c mouse BMDM assessed as downregulation of BLP-stimulated IL-6 level at 5 ug/ml preincubated for 18 hrs followed by BLP challenge measured after 24 hrs by ELISA relative to control. Type of assay: protein-complex assay. In short, it runs like this: (§1)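 BALB/c male bone marrow macrophages were differentiated 7 days with L929 supernatant (≥99% CD11b+/F4/80+). Cells were plated at 2 × 10^5/well in triplicate, rested overnight, and given compounds at 5 μg/mL for 18 h. They were then stimulated with 100 ng/mL S. minnesota LPS, 10 ng/mL Pam3CSK4 (BLP) or 0.01 μM CpG for 24 h. Supernatant IL-12p40 and IL-6 were measured by ELISA (sensitivity 16 pg/mL).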
For orientation: An ELISA detects its analyte on a solid surface through an enzyme-linked reagent.

For assay [2], the target named is T2, Toll-like receptor 4 (Mus musculus) (UniProt Q9QUK6).
T2 sequence (whole entry): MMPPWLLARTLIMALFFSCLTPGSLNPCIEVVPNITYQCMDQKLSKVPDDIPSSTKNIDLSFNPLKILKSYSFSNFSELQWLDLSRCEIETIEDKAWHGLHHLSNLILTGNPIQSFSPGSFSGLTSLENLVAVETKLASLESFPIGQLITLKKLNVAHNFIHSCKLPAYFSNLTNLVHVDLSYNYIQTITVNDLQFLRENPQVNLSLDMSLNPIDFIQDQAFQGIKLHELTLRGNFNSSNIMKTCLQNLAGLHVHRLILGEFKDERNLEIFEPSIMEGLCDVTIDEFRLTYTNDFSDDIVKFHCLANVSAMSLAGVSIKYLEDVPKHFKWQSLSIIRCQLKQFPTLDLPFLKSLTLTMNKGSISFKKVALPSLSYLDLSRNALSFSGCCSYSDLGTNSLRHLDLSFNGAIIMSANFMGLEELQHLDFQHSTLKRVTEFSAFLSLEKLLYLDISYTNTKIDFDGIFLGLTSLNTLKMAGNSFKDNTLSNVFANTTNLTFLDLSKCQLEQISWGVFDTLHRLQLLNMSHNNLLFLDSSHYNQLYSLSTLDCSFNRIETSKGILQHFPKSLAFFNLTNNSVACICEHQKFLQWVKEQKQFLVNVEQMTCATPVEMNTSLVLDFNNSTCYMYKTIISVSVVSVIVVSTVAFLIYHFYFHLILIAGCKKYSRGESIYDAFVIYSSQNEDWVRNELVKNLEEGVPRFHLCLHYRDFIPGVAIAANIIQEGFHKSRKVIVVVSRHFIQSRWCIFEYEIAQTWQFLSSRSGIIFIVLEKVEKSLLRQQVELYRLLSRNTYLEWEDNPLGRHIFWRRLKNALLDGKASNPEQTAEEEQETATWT
Put plainly: Inhibition of TLR4 in BALB/c mouse BMDM assessed as downregulation of LPS-stimulated IL-6 level at 5 ug/ml preincubated for 18 hrs followed by LPS challenge measured after 24 hrs by ELISA relative to control. In short, it runs like this:
as §1

The target in assay [3] is T1, TLR2/TLR6 (Mus musculus). Put plainly: Inhibition of TLR2/6 in BALB/c mouse BMDM assessed as downregulation of BLP-stimulated IL-12p40 level at 5 ug/ml preincubated for 18 hrs followed by BLP challenge measured after 24 hrs by ELISA relative to control. Type of assay: protein-complex assay. In short, it runs like this: as §1
The target in assay [4] is T2, Toll-like receptor 4 (Mus musculus). Put plainly: Inhibition of TLR4 in BALB/c mouse BMDM assessed as downregulation of LPS-stimulated IL-12p40 level at 5 ug/ml preincubated for 18 hrs followed by LPS challenge measured after 24 hrs by ELISA relative to control. In short, it runs like this: as §1
In assay [5] the target is T3, Toll-like receptor 9 (Mus musculus) (UniProt Q9EQU3).
T3 sequence (whole entry): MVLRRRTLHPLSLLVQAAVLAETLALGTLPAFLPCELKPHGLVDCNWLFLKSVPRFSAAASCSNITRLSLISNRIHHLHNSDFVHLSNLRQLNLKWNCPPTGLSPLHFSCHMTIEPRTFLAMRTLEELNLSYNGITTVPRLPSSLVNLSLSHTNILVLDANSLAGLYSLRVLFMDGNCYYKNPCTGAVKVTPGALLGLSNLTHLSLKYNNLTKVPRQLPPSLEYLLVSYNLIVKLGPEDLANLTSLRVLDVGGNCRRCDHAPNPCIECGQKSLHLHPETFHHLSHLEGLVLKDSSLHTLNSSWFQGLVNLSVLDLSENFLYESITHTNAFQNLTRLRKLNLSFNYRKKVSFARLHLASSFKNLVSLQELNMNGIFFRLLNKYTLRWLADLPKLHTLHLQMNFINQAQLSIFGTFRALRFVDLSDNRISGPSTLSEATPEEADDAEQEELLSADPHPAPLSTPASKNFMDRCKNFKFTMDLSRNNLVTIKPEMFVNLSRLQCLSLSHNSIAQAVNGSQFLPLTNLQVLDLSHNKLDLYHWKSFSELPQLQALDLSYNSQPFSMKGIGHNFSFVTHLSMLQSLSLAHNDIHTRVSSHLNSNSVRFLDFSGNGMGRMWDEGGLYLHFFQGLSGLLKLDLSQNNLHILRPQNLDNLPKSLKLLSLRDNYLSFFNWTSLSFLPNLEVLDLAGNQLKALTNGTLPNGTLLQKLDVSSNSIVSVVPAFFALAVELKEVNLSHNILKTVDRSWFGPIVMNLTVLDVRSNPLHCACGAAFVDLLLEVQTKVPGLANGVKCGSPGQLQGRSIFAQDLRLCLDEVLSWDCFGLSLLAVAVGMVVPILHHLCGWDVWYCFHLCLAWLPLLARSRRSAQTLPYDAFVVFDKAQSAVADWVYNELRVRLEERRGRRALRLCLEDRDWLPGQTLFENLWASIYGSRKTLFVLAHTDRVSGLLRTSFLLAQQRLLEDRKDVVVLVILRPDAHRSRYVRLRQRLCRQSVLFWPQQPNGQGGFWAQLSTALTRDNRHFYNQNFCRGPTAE
Put plainly: Inhibition of TLR9 in BALB/c mouse BMDM assessed as downregulation of CpG-stimulated IL-6 level at 5 ug/ml preincubated for 18 hrs followed by CpG challenge measured after 24 hrs by ELISA relative to control. In short, it runs like this:
as §1

The target of assay [6] is T3, Toll-like receptor 9 (Mus musculus). The assay can be described thus: Inhibition of TLR9 in BALB/c mouse BMDM assessed as downregulation of CpG-stimulated IL-12p40 level at 5 ug/ml preincubated for 18 hrs followed by CpG challenge measured after 24 hrs by ELISA relative to control. In short, it runs like this:
as §1

On to `C[N+](C)(C)CCOP(=O)(O)Cc1ccc(Br)cc1`, for which the inhibition entry (at TLR2/TLR6 (Mus musculus) [1]; in assay [2]; in assay [5]; in assay [6]) was “inactive” throughout. Moreover, the inhibition result (on TLR2/TLR6 (Mus musculus) [3]; in assay [4]) was “Active” throughout.
For `O=[N+]([O-])c1ccc(CNS(=O)(=O)CCN2CCOCC2)cc1`, the inhibition result (on TLR2/TLR6 (Mus musculus) [1]; in assay [2]; on TLR2/TLR6 (Mus musculus) [3]; in assay [4]; in assay [5]; in assay [6]) was “inactive” throughout.
On to `CCCNCCS(=O)(=O)c1ccccc1`, for which the inhibition entry at TLR2/TLR6 (Mus musculus) [1] and on TLR2/TLR6 (Mus musculus) [3] was “Active” in each case. Also, the inhibition entry in assay [2], in assay [4], in assay [5] and in assay [6] was “inactive” in each case.
For `CN(C)CCCNS(=O)(=O)Cc1ccc([N+](=O)[O-])cc1`, the inhibition entry on TLR2/TLR6 (Mus musculus) [1] is “Active”. For the same compound, the inhibition entry (in assay [2]; on TLR2/TLR6 (Mus musculus) [3]; in assay [4]; in assay [5]; in assay [6]) was “inactive” each time.
In the case of `Cc1ccc(CS(=O)(=O)CCCN(C)C)cc1`, the inhibition entry (on TLR2/TLR6 (Mus musculus) [1]; in assay [2]; on TLR2/TLR6 (Mus musculus) [3]; in assay [4]; in assay [5]; in assay [6]) was “inactive” throughout.
In the case of `O=S(=O)(CCN1CCCC1)Cc1ccc(F)cc1`, the inhibition result (on TLR2/TLR6 (Mus musculus) [1]; in assay [2]; in assay [4]; in assay [5]; in assay [6]) was “inactive” in each case. Also, the inhibition result at TLR2/TLR6 (Mus musculus) [3] was “Active”.
As to `CN(C)CCCNS(=O)(=O)Cc1ccccc1`, the inhibition entry (on TLR2/TLR6 (Mus musculus) [1]; in assay [2]; on TLR2/TLR6 (Mus musculus) [3]; in assay [4]; in assay [5]; in assay [6]) was “inactive” throughout.
`O=S(=O)(CCN1CCOCC1)c1ccccc1`: the inhibition result (on TLR2/TLR6 (Mus musculus) [1]; in assay [2]; in assay [4]; in assay [5]; in assay [6]) was “inactive” throughout. Further, the inhibition entry on TLR2/TLR6 (Mus musculus) [3] was “Active”.
For `CN(C)CCS(=O)(=O)Nc1ccccc1`, the inhibition entry (on TLR2/TLR6 (Mus musculus) [1]; in assay [2]; at TLR2/TLR6 (Mus musculus) [3]; in assay [5]; in assay [6]) was “inactive” in each case. Further, the inhibition entry in assay [4] is “Active”.
Turning to `C[N+]1(CCCS(=O)(=O)Cc2ccc(Br)cc2)CCCC1`, the inhibition result (on TLR2/TLR6 (Mus musculus) [1]; in assay [2]; at TLR2/TLR6 (Mus musculus) [3]; in assay [4]; in assay [5]; in assay [6]) was “inactive” in each case.
For the compound `Cc1ccc(CNS(=O)(=O)CCN2CCCC2)cc1`, the inhibition result (at TLR2/TLR6 (Mus musculus) [1]; in assay [2]; at TLR2/TLR6 (Mus musculus) [3]; in assay [4]; in assay [5]; in assay [6]) was “inactive” throughout.
On to `O=[N+]([O-])c1ccc(CS(=O)(=O)NCCN2CCOCC2)cc1`, for which the inhibition result (at TLR2/TLR6 (Mus musculus) [1]; in assay [2]; on TLR2/TLR6 (Mus musculus) [3]; in assay [4]; in assay [5]; in assay [6]) was “inactive” throughout.
In the case of `Cc1ccc(CS(=O)(=O)CCC[N+](C)(C)C)cc1`, the inhibition result (at TLR2/TLR6 (Mus musculus) [1]; in assay [2]; on TLR2/TLR6 (Mus musculus) [3]; in assay [4]; in assay [5]; in assay [6]) was “inactive” throughout.
As to `C[N+](C)(C)CCCS(=O)(=O)Cc1ccc(Br)cc1`, the inhibition result (on TLR2/TLR6 (Mus musculus) [1]; in assay [2]) was “Active” in each case. Also, the inhibition result (on TLR2/TLR6 (Mus musculus) [3]; in assay [4]; in assay [5]; in assay [6]) was “inactive” throughout.
As to `CC(C)(C)NCCS(=O)(=O)c1ccccc1`, the inhibition entry (at TLR2/TLR6 (Mus musculus) [1]; in assay [2]; in assay [4]; in assay [5]; in assay [6]) was “inactive” throughout. In addition, at TLR2/TLR6 (Mus musculus) [3], the inhibition entry is “Active”.
As to `Cc1ccc(CS(=O)(=O)CC[N+]2(C)CCCC2)cc1`, the inhibition entry (on TLR2/TLR6 (Mus musculus) [1]; in assay [2]; in assay [5]; in assay [6]) was “inactive” in each case. In addition, the inhibition entry (on TLR2/TLR6 (Mus musculus) [3]; in assay [4]) was “Active” throughout.
Regarding `O=S(=O)(CCNCCCO)c1ccccc1`, the inhibition result (at TLR2/TLR6 (Mus musculus) [1]; in assay [2]; in assay [4]; in assay [5]; in assay [6]) was “inactive” each time. In addition, the inhibition result on TLR2/TLR6 (Mus musculus) [3] was “Active”.
With `CN(C)CCN(C)CCS(=O)(=O)Cc1cccc(F)c1`, the inhibition result (at TLR2/TLR6 (Mus musculus) [1]; in assay [2]; at TLR2/TLR6 (Mus musculus) [3]; in assay [4]; in assay [5]; in assay [6]) was “inactive” each time.
